# Experimental data published in ChEMBL document CHEMBL4406820, “Novel reverse thia-analogs of fosmidomycin: Synthesis and antiplasmodial activity” (Eur J Med Chem, 2019).
# Legend:
# [1] = target: T1, 1-deoxy-D-xylulose 5-phosphate reductoisomerase (Mycobacterium tuberculosis, UniProt P9WNS1); experiment: Inhibition of recombinant Mycobacterium tuberculosis IspC expressed in Escherichia coli M15 using 1-deoxy-D-xylulose 5-phosphate as substrate by photometric assay
# T1 sequence (P9WNS1 whole entry): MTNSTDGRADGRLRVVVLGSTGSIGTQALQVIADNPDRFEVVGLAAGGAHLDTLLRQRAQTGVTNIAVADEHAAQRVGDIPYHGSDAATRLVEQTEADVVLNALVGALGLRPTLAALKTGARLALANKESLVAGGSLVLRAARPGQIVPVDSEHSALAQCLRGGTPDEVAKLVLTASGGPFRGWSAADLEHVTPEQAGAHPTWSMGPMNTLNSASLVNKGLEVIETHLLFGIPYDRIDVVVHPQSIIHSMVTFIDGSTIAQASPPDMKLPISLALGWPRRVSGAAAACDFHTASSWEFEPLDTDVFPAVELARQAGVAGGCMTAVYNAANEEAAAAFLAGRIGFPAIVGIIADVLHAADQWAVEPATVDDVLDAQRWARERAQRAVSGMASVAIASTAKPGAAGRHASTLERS
# [2] = target: T2, 1-deoxy-D-xylulose 5-phosphate reductoisomerase, apicoplastic (Plasmodium falciparum (isolate 3D7), UniProt Q8IKG4); experiment: Inhibition of recombinant Plasmodium falciparum IspC expressed in Escherichia coli using 1-deoxy-D-xylulose 5-phosphate as substrate by photometric assay
# T2 sequence (Q8IKG4 whole entry): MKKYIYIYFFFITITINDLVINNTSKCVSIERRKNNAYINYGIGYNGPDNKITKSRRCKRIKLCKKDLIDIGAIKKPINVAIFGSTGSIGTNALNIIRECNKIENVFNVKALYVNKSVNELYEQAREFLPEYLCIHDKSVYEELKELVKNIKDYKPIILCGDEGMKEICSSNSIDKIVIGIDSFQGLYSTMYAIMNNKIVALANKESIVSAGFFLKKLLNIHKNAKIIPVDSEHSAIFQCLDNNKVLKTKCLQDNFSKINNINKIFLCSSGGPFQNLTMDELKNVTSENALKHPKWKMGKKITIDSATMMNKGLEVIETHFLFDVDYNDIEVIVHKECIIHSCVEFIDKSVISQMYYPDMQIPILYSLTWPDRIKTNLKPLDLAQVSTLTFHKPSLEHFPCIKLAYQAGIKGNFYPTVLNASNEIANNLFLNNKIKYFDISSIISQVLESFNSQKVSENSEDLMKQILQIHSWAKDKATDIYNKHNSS
# Outline: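 P. falciparum IspC expressed in E. coli. Reaction mix: 100 mM Tris-HCl pH 7.6, 5 mM MnCl2, 5 mM DTT, 0.5 mM NADPH, 0.02 U enzyme. Inhibitor tested as a 1:3 series from 200 to 0.003 µM. Started with 0.5 mM DXP; read at 340 nm, room temperature. IC50 calculated from at least eight data points; generally two to three independent determinations.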
# HeLa = experiment: Cytotoxicity against human HeLa cells assessed as reduction in cell viability incubated for 24 hrs by neutral red assay; assay type: cell-based
# Outline: (§1)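 Cytotoxicity on HeLa monolayers quantified spectrophotometrically, given as the mean of two independent double determinations. SI is HeLa IC50 divided by the P. falciparum 3D7 IC50.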
# [3] = test system: Mycobacterium tuberculosis; experiment: Antimycobacterial activity against Mycobacterium tuberculosis H37Rv incubated for 5 days by resazurin dye based assay; assay type: functional; details: 120 h
# Acinetobacter baumannii [4] = experiment: Antimicrobial activity against Acinetobacter baumannii ATCC BAA 1605 incubated for 18 hrs by microbroth dilution assay; assay type: functional; details: ATCC BAA 1605, 18 h
# Plasmodium falciparum [5] = experiment: Antimalarial activity against asexual blood stages of Plasmodium falciparum 3D7 infected in human erythrocytes incubated for 3 days by ELISA; assay type: functional, organism-based; details: 3D7, 72 h
# Outline: (§2)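 Asexual blood-stage P. falciparum cultured in human erythrocytes; growth measured by HRP2 double-site sandwich ELISA. IC50 values are the mean of two independent double determinations.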
# Klebsiella pneumoniae [6] = experiment: Antimicrobial activity against Klebsiella pneumoniae ATCC 13883 incubated for 18 hrs by microbroth dilution assay; assay type: functional; details: ATCC 13883, 18 h
# Acinetobacter baumannii [7] = experiment: Antimicrobial activity against Acinetobacter baumannii ATCC BAA747 incubated for 18 hrs by microbroth dilution assay; assay type: functional; details: ATCC BAA747, 18 h
# Escherichia coli [8] = experiment: Antimicrobial activity against Escherichia coli ATCC BAA 2469 incubated for 18 hrs by microbroth dilution assay; assay type: functional; details: ATCC BAA 2469, 18 h
# Escherichia coli [9] = experiment: Antimicrobial activity against Escherichia coli ATCC 25922 incubated for 18 hrs by microbroth dilution assay; assay type: functional; details: ATCC 25922, 18 h
# Pseudomonas aeruginosa = experiment: Antimicrobial activity against Pseudomonas aeruginosa ATCC 27853 incubated for 18 hrs by microbroth dilution assay; assay type: functional; details: ATCC 27853, 18 h
# [10] = target: T3, 1-deoxy-D-xylulose 5-phosphate reductoisomerase (Escherichia coli, UniProt W8T2T2); experiment: Inhibition of recombinant Escherichia coli IspC expressed in Escherichia coli M15 using 1-deoxy-D-xylulose 5-phosphate as substrate by photometric assay
# T3 sequence (W8T2T2 whole entry): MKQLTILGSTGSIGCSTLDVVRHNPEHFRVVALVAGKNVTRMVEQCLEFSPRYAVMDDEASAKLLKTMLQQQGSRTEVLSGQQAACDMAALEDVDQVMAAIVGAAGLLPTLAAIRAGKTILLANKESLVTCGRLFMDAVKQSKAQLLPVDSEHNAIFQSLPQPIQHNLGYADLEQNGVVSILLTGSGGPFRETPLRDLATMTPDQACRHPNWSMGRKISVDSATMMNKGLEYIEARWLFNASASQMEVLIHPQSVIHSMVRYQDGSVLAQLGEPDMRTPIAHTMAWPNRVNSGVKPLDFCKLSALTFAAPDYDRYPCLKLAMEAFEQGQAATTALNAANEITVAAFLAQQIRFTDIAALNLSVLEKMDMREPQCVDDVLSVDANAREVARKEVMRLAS
# Outline: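 E. coli IspC, His-tagged, expressed in E. coli M15 pREP4 (IPTG 1 mM, 36 h at 20 °C) and purified by Ni2+-chelate chromatography to about 95% purity. Reaction mix: 100 mM Tris-HCl pH 7.6, 5 mM MnCl2, 5 mM DTT, 0.5 mM NADPH, 0.02 U enzyme. Inhibitor tested as a 1:3 series from 200 to 0.003 µM. Started with 0.5 mM DXP; NADPH consumption read at 340 nm, room temperature. IC50 fitted from at least eight points.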
# Klebsiella pneumoniae [11] = experiment: Antimicrobial activity against Klebsiella pneumoniae ATCC 700603 incubated for 18 hrs by microbroth dilution assay; assay type: functional; details: ATCC 700603, 18 h
# [12] = Selectivity index, ratio of IC50 for human HeLa cells to IC50 for Plasmodium falciparum 3D7; assay type: toxicity; details: read-out: Ratio IC50; outline: as §1
# Plasmodium falciparum [13] = experiment: Antimalarial activity against asexual blood stages of Plasmodium falciparum Dd2 infected in human erythrocytes incubated for 3 days by ELISA; assay type: functional, organism-based; details: Dd2, 72 h; outline: as §2
compound,measurement,setting,value
COc1cc(OC)cc(C(P(=O)(O)O)S(=O)(=O)CC(=O)NO)c1 (stereo not drawn),IC50,[1],194 µM
same,IC50,[2],0.22 µM
same,IC50,HeLa,> 500 µM
same,MIC,[3],> 100 µM
same,MIC,Acinetobacter baumannii [4],> 100 µM
same,IC50,Plasmodium falciparum [5],2.7 µM
same,MIC,Klebsiella pneumoniae [6],> 100 µM
same,MIC,Acinetobacter baumannii [7],> 100 µM
same,MIC,Escherichia coli [8],> 100 µM
same,MIC,Escherichia coli [9],> 100 µM
same,MIC,Pseudomonas aeruginosa,> 100 µM
same,IC50,[10],4.5 µM
same,MIC,Klebsiella pneumoniae [11],> 100 µM
CN(O)C(=O)CS(=O)(=O)C(c1ccccc1)P(=O)(O)O (stereo not drawn),IC50,[1],115 µM
same,IC50,[2],7.6 µM
same,IC50,Plasmodium falciparum [5],> 100 µM
same,IC50,[10],36 µM
COc1cc(OC)cc(C(P(=O)(O)O)S(=O)(=O)CC(=O)N(C)O)c1 (stereo not drawn),IC50,[1],> 1000 µM
same,IC50,[2],3.7 µM
same,IC50,HeLa,> 1000 µM
same,IC50,Plasmodium falciparum [5],> 100 µM
same,IC50,[10],80 µM
CN(O)C(=O)CS(=O)(=O)C(c1cc(F)cc(F)c1)P(=O)(O)O (stereo not drawn),IC50,[1],44 µM
same,IC50,[2],5.5 µM
same,IC50,HeLa,> 1000 µM
same,MIC,[3],> 100 µM
same,MIC,Acinetobacter baumannii [4],> 100 µM
same,IC50,Plasmodium falciparum [5],19 µM
same,MIC,Klebsiella pneumoniae [6],> 100 µM
same,MIC,Acinetobacter baumannii [7],> 100 µM
same,MIC,Escherichia coli [8],> 100 µM
same,MIC,Escherichia coli [9],> 100 µM
same,MIC,Pseudomonas aeruginosa,> 100 µM
same,IC50,[10],4.3 µM
same,MIC,Klebsiella pneumoniae [11],> 100 µM
Cc1ccc(C(P(=O)(O)O)S(=O)(=O)CC(=O)N(C)O)cc1 (stereo not drawn),IC50,[1],143 µM
same,IC50,[2],8.5 µM
same,IC50,HeLa,> 50 µM
same,MIC,[3],> 100 µM
same,MIC,Acinetobacter baumannii [4],> 100 µM
same,IC50,Plasmodium falciparum [5],> 100 µM
same,MIC,Klebsiella pneumoniae [6],> 100 µM
same,MIC,Acinetobacter baumannii [7],> 100 µM
same,MIC,Escherichia coli [8],> 100 µM
same,MIC,Escherichia coli [9],> 100 µM
same,MIC,Pseudomonas aeruginosa,> 100 µM
same,IC50,[10],36 µM
same,MIC,Klebsiella pneumoniae [11],> 100 µM
CN(O)C(=O)CS(=O)(=O)C(c1ccc(Cl)c(Cl)c1)P(=O)(O)O (stereo not drawn),IC50,[1],21 µM
same,IC50,[2],1 µM
same,IC50,HeLa,> 1000 µM
same,MIC,[3],> 100 µM
same,MIC,Acinetobacter baumannii [4],> 100 µM
same,IC50,Plasmodium falciparum [5],> 100 µM
same,MIC,Klebsiella pneumoniae [6],> 100 µM
same,MIC,Acinetobacter baumannii [7],> 100 µM
same,MIC,Escherichia coli [8],> 100 µM
same,MIC,Escherichia coli [9],> 100 µM
same,MIC,Pseudomonas aeruginosa,> 100 µM
same,IC50,[10],11 µM
same,MIC,Klebsiella pneumoniae [11],> 100 µM
CN(O)C(=O)CS(=O)(=O)C(c1cccc2ccccc12)P(=O)(O)O (stereo not drawn),IC50,[1],621 µM
same,IC50,[2],823 µM
same,IC50,HeLa,> 1000 µM
same,MIC,[3],> 100 µM
same,MIC,Acinetobacter baumannii [4],> 100 µM
same,IC50,Plasmodium falciparum [5],> 100 µM
same,MIC,Klebsiella pneumoniae [6],> 100 µM
same,MIC,Acinetobacter baumannii [7],> 100 µM
same,MIC,Escherichia coli [8],> 100 µM
same,MIC,Escherichia coli [9],> 100 µM
same,MIC,Pseudomonas aeruginosa,> 100 µM
same,IC50,[10],15 µM
same,MIC,Klebsiella pneumoniae [11],> 100 µM
Cc1ccc(C(P(=O)(O)O)S(=O)(=O)CC(=O)NO)cc1 (stereo not drawn),IC50,[1],> 1000 µM
same,IC50,[2],65 µM
same,IC50,Plasmodium falciparum [5],> 100 µM
same,IC50,[10],64 µM
CN(O)C(=O)CSC(c1ccc(Cl)c(Cl)c1)P(=O)(O)O (racemic),MIC,[3],> 100 µM
same,MIC,Acinetobacter baumannii [4],> 100 µM
same,MIC,Klebsiella pneumoniae [6],> 100 µM
same,MIC,Acinetobacter baumannii [7],> 100 µM
same,MIC,Escherichia coli [8],> 100 µM
same,MIC,Escherichia coli [9],> 100 µM
same,MIC,Pseudomonas aeruginosa,> 100 µM
same,MIC,Klebsiella pneumoniae [11],> 100 µM
CN(O)C(=O)CSC(c1cccc2ccccc12)P(=O)(O)O (racemic),MIC,[3],> 100 µM
same,MIC,Acinetobacter baumannii [4],> 100 µM
same,MIC,Klebsiella pneumoniae [6],> 100 µM
same,MIC,Acinetobacter baumannii [7],> 100 µM
same,MIC,Escherichia coli [8],> 100 µM
same,MIC,Escherichia coli [9],> 100 µM
same,MIC,Pseudomonas aeruginosa,> 100 µM
same,MIC,Klebsiella pneumoniae [11],> 100 µM
Cc1ccc(C(SCC(=O)N(C)O)P(=O)(O)O)cc1 (racemic),MIC,[3],> 100 µM
same,MIC,Acinetobacter baumannii [4],> 100 µM
same,MIC,Klebsiella pneumoniae [6],> 100 µM
same,MIC,Acinetobacter baumannii [7],> 100 µM
same,MIC,Escherichia coli [8],> 100 µM
same,MIC,Escherichia coli [9],> 100 µM
same,MIC,Pseudomonas aeruginosa,> 100 µM
same,MIC,Klebsiella pneumoniae [11],> 100 µM
CN(O)C(=O)CSC(c1cc(F)cc(F)c1)P(=O)(O)O (racemic),IC50,[1],0.11 µM
same,IC50,[2],0.013 µM
same,selectivity ratio,[12],> 6700
same,IC50,HeLa,> 1000 µM
same,MIC,[3],> 100 µM
same,MIC,Acinetobacter baumannii [4],> 100 µM
same,IC50,Plasmodium falciparum [5],0.15 µM
same,MIC,Klebsiella pneumoniae [6],> 100 µM
same,MIC,Acinetobacter baumannii [7],> 100 µM
same,MIC,Escherichia coli [8],> 100 µM
same,MIC,Escherichia coli [9],> 100 µM
same,MIC,Pseudomonas aeruginosa,> 100 µM
same,IC50,Plasmodium falciparum [13],0.13 µM
same,IC50,[10],0.018 µM
same,MIC,Klebsiella pneumoniae [11],> 100 µM
COc1cc(OC)cc(C(SCC(=O)N(C)O)P(=O)(O)O)c1 (racemic),IC50,[1],4.4 µM
same,IC50,[2],0.02 µM
same,selectivity ratio,[12],> 6400
same,IC50,HeLa,> 1000 µM
same,MIC,[3],> 100 µM
same,MIC,Acinetobacter baumannii [4],> 100 µM
same,IC50,Plasmodium falciparum [5],0.16 µM
same,MIC,Klebsiella pneumoniae [6],> 100 µM
same,MIC,Acinetobacter baumannii [7],> 100 µM
same,MIC,Escherichia coli [8],> 100 µM
same,MIC,Escherichia coli [9],> 100 µM
same,MIC,Pseudomonas aeruginosa,> 100 µM
same,IC50,Plasmodium falciparum [13],0.18 µM
same,IC50,[10],0.16 µM
same,MIC,Klebsiella pneumoniae [11],> 100 µM
O=CN(O)CCCP(=O)(O)O [FOSMIDOMYCIN SODIUM],IC50,[10],0.22 µM
